Reference: publication PMC12015351 (Scientific Reports, 2025)
pIC50: −log10 of the molar value.

Assays:
[1] = test system: SARS-CoV-2 replicon in Calu-3 cells; test: microbe, parasite or virus in culture; assay type: cell-based; conditions: for activity level in presence of Cnd: Calu-3, specific dose of Cnd (candesartan)
[2] = test system: 3CLpro; conditions: FRET-based enzymatic assay; cited from earlier work
[3] = test system: SARS-CoV-2 replicon in Caco-2 cells; assay type: cell-based; conditions: for activity level in presence of Cnd: Caco-2, specific dose of Cnd (candesartan)
[4] = target: 3CL Protease (SARS-CoV-2) (Severe acute respiratory syndrome coronavirus 2, UniProt P0DTD1); test: biochemical; conditions: read-out: inhibition of in vitro protease activity
[5] = test system: SARS-CoV-2-induced cytopathic effects in human A549 cells (A549/ACE2); conditions: live virus; cited from earlier work
[6] = test system: Calu-3 cells; test: Cell viability assay, xCelligence RTCA-DP, Calu-3; assay type: cell-based, human
[7] = test system: SARS-CoV-2-induced cytopathic effects in Vero E6; conditions: live virus; cited from earlier work
[8] = test system: 3CLpro; conditions: read-out: IC50 on 3CLpro activity; cited from earlier work
[9] = test system: Caco-2 cells; test: Cell viability assay, xCelligence RTCA-DP, Caco-2; assay type: cell-based, human; conditions: 50 µM
Summary of the method: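 Impedance-based real-time cell index monitoring. Seeding in e-plates: 15 × 10³ cells/well for Calu-3, 10 × 10³ for Caco-2. Plates rested 20 min at room temperature, then held at 37 °C, 5% CO2. After 24 h, medium replaced with test compound at 50, 10, 2 or 0.4 µM; 2 replicates per line. Readings every 15 min for 72 h; ~100 h curves compared with control.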

[10] = test system: SARS-CoV-2; conditions: mouse models; cited from earlier work
[11] = test system: SARS-CoV-2 growth in lung cells; conditions: cited from earlier work
[12] = person with VITT after ChAdOx1-S vaccine; cited from earlier work

In the case of `CCOc1nc2cccc(C(=O)O)c2n1Cc1ccc(-c2ccccc2-c2nnn[nH]2)cc1` [Cnd, Candesartan], the “IC50 range in words, Calu-3” value [1] is given as “sub-micromolar range”, the “inhibitory activity on 3CLpro” value [2] is given as “did not confirm” and the “IC50 range in words, Caco-2” value [3] is given as “sub-micromolar range”. The inhibition at 50 µM [4] was ≥ 50%.
With `CC1(C)O[C@@H]2C[C@H]3[C@@H]4C[C@H](F)C5=CC(=O)C=C[C@]5(C)[C@@]4(F)[C@@H](O)C[C@]3(C)[C@]2(C(=O)CO)O1` [Drug B2, Fluocinolone] the inhibition at 50 µM [4] was ≥ 50%.
With `CC(=O)OCC(=O)[C@@]12OC3(CCCC3)O[C@@H]1C[C@H]1[C@@H]3CCC4=CC(=O)C=C[C@]4(C)[C@@]3(F)[C@@H](O)C[C@@]12C` [Drug B5, Amcinonide] the IC50 ([1]; Severe acute respiratory syndrome coronavirus 2, Calu-3, read-out: IC50 (µM) in Calu-3 cells) was 2 to 5 µM, the “activity level in presence of Cnd” value [3] was “activity at the nanomolar (nM) level” and the inhibition at 50 µM [4] was ≥ 50%.
With `CC1(C)O[C@@H]2C[C@H]3[C@@H]4CCC5=CC(=O)C=C[C@]5(C)[C@H]4[C@@H](O)C[C@]3(C)[C@]2(C(=O)CO)O1` [Drug B7, Desonide] the inhibition at 50 µM [4] was ≥ 50%.
For `CC(=O)[C@@]1(O)CC[C@H]2[C@@H]3C[C@H](C)C4=CC(=O)C=C[C@]4(C)[C@@]3(F)[C@@H](O)C[C@@]21C` [Drug B9, Fluorometholone], the inhibition at 50 µM [4] was ≥ 50%.
In the case of `O=c1[nH]c2ccccc2n1C1CCN(CCCC(c2ccc(F)cc2)c2ccc(F)cc2)CC1` [Drug B11, Pimozide], the “inhibition of SARS-CoV-2-induced cytopathic effects” value [5] is given as “significant inhibition”, the “effect on cell proliferation (cell index)” value (“effect … (cell index)” for short) ([6]; 50 µM) is given as “reduced cell proliferation” and the “inhibition of SARS-CoV-2-induced cytopathic effects” value [7] is given as “significant inhibition”. For the same compound, the pIC50 [8] was 4.37, the “activity level in presence of Cnd” value [1] was “activity at the nanomolar (nM) level” and the “activity level in presence of Cnd” value [3] was “activity at the nanomolar (nM) level”. For the same compound, the inhibition at 50 µM [4] was ≥ 50%.
With `CC(C)C(=O)OCC(=O)[C@@]12O[C@H](C3CCCCC3)O[C@@H]1C[C@H]1[C@@H]3CCC4=CC(=O)C=C[C@]4(C)[C@H]3[C@@H](O)C[C@@]12C` [Drug B12, Ciclesonide] the “effect … (cell index)” value [9] was “toxic effects” and the “effect … (cell index)” value ([6]; 50 µM) was “reduced cell proliferation”.
With `COc1ccc2c(O[C@@H]3C[C@H]4C(=O)N[C@]5(C(=O)NS(=O)(=O)C6CC6)C[C@H]5/C=C\CCCCN(C)C(=O)[C@@H]4C3)cc(-c3nc(C(C)C)cs3)nc2c1C` [Drug B18, Simeprevir] the “effect … (cell index)” value [9] was “toxic effects”.
In the case of `Cc1c(O)cccc1C(=O)N[C@@H](CSc1ccccc1)[C@H](O)CN1C[C@H]2CCCC[C@H]2C[C@H]1C(=O)NC(C)(C)C` [Drug B21, Nelfinavir], the inhibition at 50 µM [4] was ≥ 50%.
For `Cc1ccc(NC(=O)C2(c3ccc4c(c3)OC(F)(F)O4)CC2)nc1-c1cccc(C(=O)O)c1` [Drug B22, Lumacaftor], the SARS-CoV-2 growth [10] is given as “inhibit SARS-CoV-2 growth”, the SARS-CoV-2 growth [11] is given as “inhibit SARS-CoV-2 growth” and the “IC50 range in words, Calu-3” value [1] is given as “sub-micromolar range”. The “IC50 range in words, Caco-2” value [3] was “sub-micromolar range”, the “activity level in presence of Cnd” value [3] was “activity at the nanomolar (nM) level” and the inhibition at 50 µM [4] was ≥ 50%.
In the case of `C[C@@H]1CCO[C@H]2Cn3cc(C(=O)NCc4ccc(F)cc4F)c(=O)c(O)c3C(=O)N12` [Drug B23, Dolutegravir], the inhibition at 50 µM [4] was ≥ 50%.
With `NC(=O)C(c1ccccc1)(c1ccccc1)[C@@H]1CCN(CCc2ccc3c(c2)CCO3)C1` [Drug B25, Darifenacin] the “effect … (cell index)” value ([6]; 25 µM, after a certain period) was “reduced cell proliferation” and the “effect … (cell index)” value ([6]; 50 µM) was “reduced cell proliferation”.
For `CC1=NN(c2ccc(C)c(C)c2)C(=O)/C1=N\Nc1cccc(-c2cccc(C(=O)O)c2)c1O` [Elt, Eltrombopag], the platelet levels [12] is listed as “normalized”, the “effect … (cell index)” value [9] is listed as “toxic effects” and the “effect … (cell index)” value ([6]; 50 µM) is listed as “reduced cell proliferation”. The “activity level in presence of Cnd” value [1] was “activity at the nanomolar (nM) level”, the “activity level in presence of Cnd” value [3] was “activity at the nanomolar (nM) level” and the inhibition at 50 µM [4] was ≥ 50%.
For `CC(C)COCC(CN(Cc1ccccc1)c1ccccc1)N1CCCC1` (stereo not shown) [bepridil], the “inhibition of SARS-CoV-2-induced cytopathic effects” value [5] is given as “significant inhibition” and the “inhibition of SARS-CoV-2-induced cytopathic effects” value [7] is given as “significant inhibition”.
For `CC(C)(C)c1cc(C(C)(C)C)c(NC(=O)c2c[nH]c3ccccc3c2=O)cc1O` [ivacaftor], the SARS-CoV-2 growth [10] is listed as “inhibit SARS-CoV-2 growth” and the SARS-CoV-2 growth [11] is listed as “inhibit SARS-CoV-2 growth”.
